Data: PMC5028261 (Neurochemistry international, 2016)
Where two headings read alike, the source gives them in different places.

Experiments:
[1] = tested on: CNS neurons in mixed retinal culture; conditions: ref Geiger et al., 2002; cited from earlier work
[2] = Superoxide detection by EPR with spin trap DEPMPO; type: biochemical; conditions: for reducing activity by EPR spectroscopy: converts superoxide adduct of the spin trap to hydroxyl adduct; for effect on EPR spectra of superoxide adduct of DEPMPO: xanthine/xanthine oxidase
Summary of the method: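 Superoxide is generated from hypoxanthine (200 μM) and xanthine oxidase (0.0025 U/mL) with the spin trap DEPMPO present. A hydroxyl-adduct reference spectrum comes from a Fenton reaction: FeSO4 (100 μM), diethylenetriaminepentaacetic acid (100 μM) and H2O2 (1 mM) with DEPMPO (100 mM). Superoxide- and hydroxyl-DEPMPO adducts are recorded by EPR at room temperature, 9.85 GHz.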

[3] = Cell-free disulfide reduction of DTNB; type: biochemical; conditions: for reduction of disulfides in cell-free assays: non-deprotected (borane-complexed) forms
RGC-5 cells = type: cell-based; conditions: one hour, DSSA alone 22.3 ± 0.2, mean ± SEM of 3 experiments
[4] = Superoxide scavenging, xanthine/xanthine oxidase with hydroethidine fluorescence; type: biochemical; conditions: 1, 10, 100 μM, compared to PEG-SOD control
[5] = Accelerated stability of solid compound by HPLC; type: physicochemical
[6] = over 72 hours, HPLC
[7] = octanol/water, room temperature
rat [8] = conditions: rat optic nerve transection; ref Almasieh et al., 2011; cited from earlier work
rat [9] = conditions: rat experimental glaucoma; ref Almasieh et al., 2011; cited from earlier work
[10] = tested on: RGCs and retinal endothelial cells; conditions: ref Schlieve et al., 2006; cited from earlier work
neurons after axotomy = conditions: in vivo; ref Geiger et al., 2002; cited from earlier work
rats [11] = conditions: ref Swanson et al., 2005; cited from earlier work
rats [12] = conditions: ref Hampton Research, 2016, cited from earlier work

Molecule | reducing activity by EPR spectroscopy [2] | effect on EPR spectra of superoxide adduct of DEPMPO [2] | reduction of disulfides in cell-free assays [3] | mean cell fluorescence intensity (DSSA-1) (RGC-5 cells; 10 μM) | superoxide scavenging (2-hydroxyethidium fluorescence) [4] | peak area, % of control ([5]; 40°C, 37 days) | peak area, % of control ([5]; 40°C, 125 days) | peak area, % of control ([5]; 60°C, 37 days) | peak area, % of control ([5]; 60°C, 125 days) | neuroprotection in vivo (rat [8]) | neuroprotection in vivo (rat [9]) | also measured
O[C@@H](CS)[C@@H](O)CS (racemic) [DTT, dithiothreitol] | – | – | – | – | – | – | – | – | – | – | – | in vitro survival of CNS neurons [1]: can increase in vitro survival
COC(=O)CCP(CCC(=O)OC)c1ccccc1 [P1, bis(3-propionic acid methyl ester) phenylphosphine] | strong reducing activity | did not diminish the spectra of superoxide | – | – | – | – | – | – | – | – | – | –
COC(=O)CCP(c1ccccc1)c1ccccc1 [P2, (3-propionic acid methyl ester)diphenylphosphine] | strong reducing activity | did not diminish the spectra of superoxide | – | – | – | – | – | – | – | – | – | –
[BH3-][P+](CCC(=O)OC)(c1ccccc1)c1ccccc1 [PB2, (3-propionic acid methyl ester) diphenylphosphine-borane complex] | – | – | did not reduce disulfides | 36.6 ± 0.2 | did not appreciably scavenge superoxide | 100% | 86% | 100% | 14% | neuroprotective | neuroprotective | reducing capability towards DTNB ([3]; borane removed with DABCO, pH 7, compared with DTT and TCEP): reduced disulfides more effectively than DTT or TCEP; calculated half-life ([5]; 20°C, extrapolation using the Arrhenius equation): 18 years; solubility in water [6]: 3.7 µM; log Poct/wat [7]: 1.1; no toxicity up to (concentration) [10]: 100 µM
O=C(O)CCP(CCC(=O)O)CCC(=O)O [TCEP, tris(2-carboxyethyl)phosphine] | – | – | – | – | – | – | – | – | – | – | – | mean cell fluorescence intensity (DSSA-1) (RGC-5 cells; 1 mM): 25.6 ± 0.2; neuronal death after axotomy (neurons after axotomy): prevents neuronal death; neuronal death after optic nerve crush (rats [11]): prevents neuronal death; LD50 (rats [12]; i.p injection): greater than 1024 mg/kg; LD50 (rats [12]; rats dosed orally): 3500 mg/kg
bis(3-propionic acid methyl ester) phenylphosphine-borane complex [PB1] | – | – | did not reduce disulfides | 26.7 ± 0.3 | did not appreciably scavenge superoxide | 80% | 58% | 72% | 12% | neuroprotective | neuroprotective | –
